Assay [1] deals with GABA-A receptor; anion channel. The assay is described as follows: Inhibition of 0.6 nM [3H]flunitrazepam binding to GABA-A central benzodiazepine receptor of rat forebrain membrane. The method, boiled down:
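Rat forebrain membranes with [3H]flunitrazepam at 0.6 nM, modified Squires–Braestrup method. IC50 (nM) read from displacement curves of at least four concentrations, each in triplicate.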

In assay [2] the test system is Mus musculus. The assay is described as follows: Anticonvulsant activity in CD-1 mice with 120 mg/kg of leptazol. The assay is classed as functional. The method, boiled down: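 Male CD-1 mice challenged with leptazol at 120 mg/kg, following Everett and Richards. ED50 (mg/kg po) with 95% confidence limits by Litchfield–Wilcoxon where the doses allowed.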
The species entered for assay [3] is Mus musculus. The assay is described as follows: Sedative/muscle relaxant effect in mice by using Rotating-Drum test. The assay is classed as functional. In short, it runs like this:
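Male CD-1 mice were placed on a rotating drum (3 cm diameter, 16 rev/min) 1 h after dosing. Mean time on the drum for groups of 10 was expressed as a percentage of the control group mean.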

Assay [4] is filed under the species Rattus norvegicus. The assay is described as follows: Minimum Effective Dose (MED) was measured using Food-Conflict test in rats. The assay is classed as functional. The settings on record: read-out: MED. The method, boiled down:
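Male Lister rats on alternating schedule: five 4-min FI30 unpunished and 3-min FR5 punished components (food-motivated). Oral dosing, first at 50 mg/kg in four rats, then at decreasing doses if active until the minimum effective dose was reached.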

Assay [5] is filed under the species Mus musculus. The assay is described as follows: Muscle relaxation in mice by using Pull-Up test. The assay is classed as functional.
The species named for assay [6] is Rattus norvegicus. The assay is described as follows: Minimum Effective Dose(MED was measured by using Licking-Conflict test in rats. The assay is classed as functional. The settings on record: read-out: MED. In short, it runs like this:
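Rats trained to stable suppression of drinking at tone onset. Each session had 1 min unpunished drinking, then a tone lasting through a 3-min punished period.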

The term IC50 denotes the concentration that inhibits the measured activity by half. Read a high IC50 as lower potency. A word on the ED50: it is the dose that gives a 50% effect, or the effect in half of the subjects. Higher therefore signals weaker potency. In assay [1], `CCc1ccc2c(c1)c(OC)cc1nc(C(=O)c3ccccc3)cn12` came in with a 50% inhibitory concentration (IC50) of 14 nM. In addition, the ED50 in the assay on Mus musculus [2] is 3.2 mg/kg; in the assay filed under Mus musculus [3] it was 22.5 mg/kg; in the assay listed under Mus musculus [5] it was 640 mg/kg. Also, the minimal effective dose in the assay filed under Rattus norvegicus [4] was 5 mg/kg; in the assay listed under Rattus norvegicus [6] it was 2 mg/kg.

For `CCc1c(SC)nc2nc(C(=O)c3ccccc3)cn2c1C`, in assay [1], the IC50 was found to be 12 nM. The ED50 in the assay with Mus musculus [2] is 12.5 mg/kg; in the assay listed under Mus musculus [3], 100 mg/kg; in the assay listed under Mus musculus [5], 200 mg/kg. Further, the minimal effective dose in the assay filed under Rattus norvegicus [4] and in the assay listed under Rattus norvegicus [6] was 2 mg/kg in each case.

The record behind these values is ChEMBL document CHEMBL1124258, “(Imidazo[1,2-a]pyrimidin-2-yl)phenylmethanones and related compounds as potential nonsedative anxiolytics” (J Med Chem, 1988).
